Rows were chosen to be rich in hits. Some 1.4% of all compounds tested hit in one or more screens of this group.
CRFR2-BP antag: antagonists of CRF-BP/CRF-R2 complex, primary screen, cell-based, HEK293, calcium dye fluorescence, uHTS; CRF-induced calcium fluorescence; inhibition, % at 11.8 µM; 350,000 compounds, 0.59% hits;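 active = inhibition of the ligand-induced calcium signal above about 50% at the single tested concentration, limit read from the data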
CRFR2-BP ag: agonists of CRF-BP/CRF-R2 complex, primary screen, cell-based, HEK293, calcium dye fluorescence, uHTS; calcium dye fluorescence (FLIPR); percent of saturating CRF peptide response; activation, % at 13.2 µM; 350,000 compounds, 0.46% hits;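 active = activation of at least 50%, plus an integration ratio under a set limit after plate pattern correction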;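 note: plate controls were neutral control wells without compound for no effect and CRF at EC100 for full effect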
RTF Ca sens act: cardiac RTF calcium sensitivity activators, primary screen, biochemical, IANBD-TnC fluorescence, EC20 calcium; IANBD-labeled TnC RTF fluorescence at EC20 calcium; 0% EC20 calcium, 100% full calcium; activation, % at 7.2 µM; 340,000 compounds, 0.24% hits; AID 493008, 2010;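 active = activation above the mean over all tested compounds plus 3 SD, cut at about 30% in these data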;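 note: rise in fluorescence read as greater calcium sensitivity of cardiac thin filaments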
Tn6 DDE FP: inhibitors of Tn6 peptide binding to fibrin DD(E), primary screen, biochemical, fluorescence polarization, human fibrin, Tn6 probe; Fibrinogen beta chain (Homo sapiens), P02675; Fibrin DD(E) TRITC-Tn6 fluorescence polarization displacement; inhibition, % at 8.3 µM; 370,000 compounds, 0.21% hits; AID 720509, 2013;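 active = inhibition above a per-campaign cutoff: mean of compounds within control limits plus 3 SD, cut at about 15% in these data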;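 note: 0% = median of all compound wells on the plate and 100% = blocking peptide control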
Target sequence (P02675 whole entry, looked up): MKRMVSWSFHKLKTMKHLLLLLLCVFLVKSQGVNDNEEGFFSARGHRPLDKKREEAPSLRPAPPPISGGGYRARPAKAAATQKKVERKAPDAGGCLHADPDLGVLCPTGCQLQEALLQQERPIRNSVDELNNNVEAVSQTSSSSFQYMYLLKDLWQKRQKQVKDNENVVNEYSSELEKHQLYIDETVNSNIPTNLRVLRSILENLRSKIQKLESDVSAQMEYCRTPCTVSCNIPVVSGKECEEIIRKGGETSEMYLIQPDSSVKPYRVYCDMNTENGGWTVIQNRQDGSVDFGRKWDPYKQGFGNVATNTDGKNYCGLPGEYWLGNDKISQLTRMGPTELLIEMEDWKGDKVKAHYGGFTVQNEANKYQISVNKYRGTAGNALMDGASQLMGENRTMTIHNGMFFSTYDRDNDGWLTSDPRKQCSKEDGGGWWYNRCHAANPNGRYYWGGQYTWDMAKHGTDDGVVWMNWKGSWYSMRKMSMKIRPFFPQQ
RTF Ca sens inh: cardiac RTF calcium sensitivity inhibitors, primary screen, biochemical, IANBD-TnC fluorescence, EC70 calcium | Troponin I, cardiac muscle (Homo sapiens) + Troponin T, cardiac muscle (Homo sapiens) + … | IANBD-labeled cardiac RTF, Ca2+ fluorescence | inhibition, % at 7.15 µM | 340,000 compounds, 0.12% hits | AID 493244, 2011;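 active = inhibition above the mean inhibition of all tested compounds plus 3 SD, cut at about 17% in these data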;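 note: assay run at fixed EC70 calcium of 1.6 mM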
DDE Tn7 FP inh: inhibitors of Tn7 peptide binding to fibrin DD(E), primary screen, biochemical, fluorescence polarization, human fibrin, Tn7 probe; inhibition, % at 8.3 µM; 370,000 compounds, 0.13% hits; Fibrinogen beta chain (Homo sapiens), P02675; FP displacement of FITC-Tn7 peptide from fibrin DD(E); 0% = median of compound wells per plate;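 active = inhibition above the mean of compounds falling within the control limits plus 3 SD of them, cut at about 14% in these data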;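 note: 0% = plate median of compound wells and 100% = 10 µM Aha-Tn7 peptide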
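Also added: labelled Tn7 tracer, 0.1 µM; Assay system: human fibrin DD(E) protein; Amount: 2 µM fibrin DD(E); Schedule: 10 min compound pre-incubation, 3 h probe incubation at room temperature; Repeats: one replicate per compound; Read-out basis: percent inhibition; Measured by: fluorescence polarization of the labelled Tn7 tracer.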
Tn6 DDE ctr: DD(E)-Tn6 binding inhibition, counter-screen; inhibition, % at 8.3 µM; Fibrin DD(E), TRITC-Tn6 fluorescence polarization displacement; 0% = median of compound wells, not DMSO; 680 compounds, 2% hits; shares compounds with Tn6 DDE FP;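 active = inhibition above the mean of test compounds lying between the control limits plus 3 SD of those, cut at about 14% in these data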;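 note: 0% = median of compound wells and 100% = wells with Aha-Tn7 blocking peptide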
Tn6 DDE conf: inhibitors of Tn6 peptide binding to fibrin DD(E), confirmation, biochemical, fluorescence polarization, human fibrin, Tn6 probe; 680 compounds, 10% hits; inhibition, % at 8.3 µM; shares compounds with Tn6 DDE FP; FP displacement of TRITC-Tn6 peptide from DD(E); 0% = per-plate median of test wells;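 active = inhibition above the mean of compounds lying within the control limits plus 3 SD, cut at about 16% in these data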;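 note: 100% = high control wells holding a competing inhibitor peptide at 10 µM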
The depositor's hits bear a star; · = no result shown.

SMILES	CRFR2-BP antag	CRFR2-BP ag	RTF Ca sens act	Tn6 DDE FP	RTF Ca sens inh	DDE Tn7 FP inh	Tn6 DDE ctr	Tn6 DDE conf
CCOc1cc(C=NN2CCN(Cc3ccc(C)cc3)CC2)ccc1O	·	·	·	2	·	-1	·	·
CCC(=O)Nc1cc(OC)c(NC(=S)Nc2ccccc2CC)cc1OC	-2	0	·	74*	·	1	4	-7
Oc1cc2c(cc1O)C1c3ccc(O)c(O)c3OCC1(O)C2 (stereo not given)	0	-1	-1	33*	1	-4	-4	21*
C[C@H]1[C@@H](OC(=O)Nc2cc(Cl)ccc2Cl)CC[C@@]23CCCN2C(=O)CCC[C@@H]13	·	·	·	2	·	-11	·	·
COC(=O)COC(=O)c1ccc(Oc2nc(OC)nc(N(C)C)n2)cc1	-17	-1	4	21*	-12	-9	0	4
CCn1c(=S)[nH]c2ccccc21	0	-3	3	16*	-2	-1	-5	-15
CCN1C(=O)CC(N2CCN(CC(=O)NC(C)C)CC2)C1=O (stereo not given)	8	2	3	16*	0	-2	1	-2
CCCCNC(=S)N(C)N=C1CCC(c2ccccc2)CC1 (stereo not given)	-12	0	-2	-1	-11	0	·	·
O=C(NCCS(=O)(=O)N1CCN(c2ccccc2)CC1)c1cccs1	-5	1	2	-1	-6	4	·	·
CN(NC(=O)C(=O)NCc1ccco1)C(=O)Nc1ccc(Cl)cc1	·	·	·	-4	·	5	·	·
COc1cc(/C=N\NC(=O)c2ccc(Cn3nc([N+](=O)[O-])c(Cl)c3C)o2)ccc1O	21	15	2	0	-5	-3	·	·
COc1ccccc1N1CCN(C(=O)C(=O)c2cn(CC(=O)N3CCCCCC3)c3ccccc23)CC1	5	0	9	7	-13	4	·	·
O=c1[nH]c2ccc(S(=O)(=O)Nc3ccc(Cl)cc3)cc2[nH]1	0	-3	0	-8	-7	-2	·	·
C#CCN(C)S(=O)(=O)c1ccc(N2CCCC2)cc1Br	·	·	·	-4	·	4	·	·
COc1ccc(C2(C)NC(=O)N(CC(=O)NC(C)c3ccc(CC(C)C)cc3)C2=O)cc1 (stereo not given)	-30	2	-3	19*	-8	2	9	0
C=CCN1[C@@H](C)COc2cc(F)ccc2S1(=O)=O	·	·	·	-4	·	4	·	·
CC1(C)CC(=O)C2=C(C1)N1C(=C(C#N)C2c2ccccc2Cl)N=C(N)c2ccccc21 (stereo not given)	-14	-2	-5	17*	-2	-6	2	0
CC(C)c1ccc(/C=N/NC(=O)c2ccc(-n3cnnn3)cc2)cc1	12	1	-7	0	-18	-5	·	·
Cc1ccccc1C(=O)Nc1ccc(-c2nc3ccc(C(=O)c4ccccc4)cc3[nH]2)cc1	10	3	-5	38*	3	-2	14*	22*
COc1ccc(-n2c(COc3ccc(Cl)cc3)nnc2SCC(=O)Nc2ccc3c(c2)OCO3)cc1	·	·	·	0	·	2	·	·
CC1(C)N=C(N)N=C(N)N1c1cccc(C#N)c1	-9	-2	1	16*	-16	3	9	6
Cc1cc2cc(CNC(=O)c3cccc([N+](=O)[O-])c3)ccc2n1C	-35	37	4	53*	4	6	-3	-7
